# Assay results from ChEMBL document CHEMBL4038269, “Design, synthesis and evaluation of novel feruloyl-donepezil hybrids as potential multitarget drugs for the treatment of Alzheimer's disease” (Eur J Med Chem, 2017).
# Calls of active or inactive are those of the source. The calls are words filed in the database; no cut-off is given here.
# What was measured:
# Mus musculus [1] = assay: Anti-inflammatory activity in Swiss mouse assessed as reduction in carrageenan-induced paw edema at 100 umol/kg, po pretreated for 1 hr followed by carrageenan challenge after 3 hrs by plethysmometer; type: functional, organism-based
# Outline: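 Adult male Swiss mice (22-28 g), fasted overnight, given vehicle (DMSO 2% in sterile saline) or 100 µmol/kg orally 1 h before intraplantar carrageenan. Methods give 400 µg/20 µl and n=10 per group; figure legend gives 100 µg/paw and n=8. Right hind paw volume read by plethysmometer at 1, 3 and 5 h. Reported as change in µL from basal volume, mean ± SEM.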
# Cholinesterase = Cholinesterase (Equus caballus, UniProt P81908); assay: Inhibition of equine serum BuChE using butyrylthiocholine iodide as substrate pretreated for 10 mins followed by substrate addition measured at 12 secs interval for 5 mins by Ellman's method
# Chain of Cholinesterase (P81908 whole entry): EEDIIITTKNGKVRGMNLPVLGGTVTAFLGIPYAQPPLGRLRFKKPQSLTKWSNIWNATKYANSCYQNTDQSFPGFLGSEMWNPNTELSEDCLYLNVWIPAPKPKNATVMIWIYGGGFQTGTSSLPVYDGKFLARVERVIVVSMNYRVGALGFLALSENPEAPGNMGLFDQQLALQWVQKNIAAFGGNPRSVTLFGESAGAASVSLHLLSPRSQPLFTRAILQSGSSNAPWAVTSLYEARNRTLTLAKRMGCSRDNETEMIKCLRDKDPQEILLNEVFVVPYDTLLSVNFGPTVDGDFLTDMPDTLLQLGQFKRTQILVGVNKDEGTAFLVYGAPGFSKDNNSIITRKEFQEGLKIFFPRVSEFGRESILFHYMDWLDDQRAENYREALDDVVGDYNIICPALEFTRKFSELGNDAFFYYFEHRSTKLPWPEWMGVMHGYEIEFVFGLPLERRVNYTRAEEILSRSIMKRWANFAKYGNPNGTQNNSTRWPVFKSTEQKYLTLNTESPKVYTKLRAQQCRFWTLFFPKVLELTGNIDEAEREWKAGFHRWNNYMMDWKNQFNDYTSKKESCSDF
# Outline: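 Ellman assay in 0.1 M sodium phosphate pH 7.4, enzyme 0.5 U/mL, DTNB 10 mM; concentration series preincubated 10 min before butyrylthiocholine iodide ([…]); A412 over 5 min at 12 s intervals. IC50 from fitted concentration-response curves, geometric mean of independent experiments, each in triplicate; DMSO ≤0.2% final.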
# SH-SY5Y [2] = assay: Antioxidant activity in human SH-SY5Y cells assessed as reduction in H2O2-induced reactive oxygen species formation measured after 24 hrs by DCFH-DA probe based fluorescence assay; type: functional, cell-based
# SH-SY5Y [3] = assay: Neuroprotective activity in human SH-SY5Y cells assessed as reduction in amyloid beta (1 to 42)-induced late neuronal death at 20 uM after 24 hrs by propidium iodide staining based fluorescence microscopic method; type: functional, cell-based
# Outline: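 SH-SY5Y cells at 5×10^3 cells/well, grown 24 h, then compound (20 µM) with Aβ1-42 oligomers for 24 h at 37 °C; oligomers 10 µM in methods, 20 µM in legend. Stained with propidium iodide (25 µg/mL in PBS) for 10 min. Four random fields of 50–100 cells scored by fluorescence microscopy; dead cells % = PI-positive/total × 100.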
# Mus musculus [4] = assay: Neurotoxicity in Swiss mouse assessed as induction of motor impairment at 100 umol/kg, po measured after 1 hr by open filed test; type: toxicity, organism-based; conditions: in vivo
# Outline: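 Male Swiss mice (n=8) given vehicle or compound orally 1 h before open-field test. Crossings of the central four and peripheral 12 squares counted separately.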
# [5] = Metal chelating activity assessed as compound-Fe3+ complex formation at 75 uM after 30 mins by UV-Vis spectrophotometric method; type: functional
# Outline: (§1)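 UV-Vis spectra in ethanol of compound at 75 µM alone or after 30 min incubation with CuSO4, FeSO4, FeCl3 or ZnCl2 (150 µM). Absorption maxima recorded.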
# SH-SY5Y [6] = assay: Antioxidant activity in human SH-SY5Y cells assessed as increase in GSH level at 20 uM after 24 hrs by MCB probe based assay relative to control; type: functional
# Outline: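 SH-SY5Y cells (DMEM, 10% FBS, 37 °C, 5% CO2) seeded at 2 x 10^4 cells/well and grown 24 h. Treated with 20 µM compound for 3-24 h. Then 50 µM monochlorobimane in PBS for 30 min at 37 °C. GSH fluorescence read at ex 360/em 465 nm, as % of control cells. Mean ± SD of three independent experiments.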
# [7] = Antioxidant activity assessed as DPPH radical scavenging activity measured after 30 mins; type: functional
# Outline: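 DPPH scavenging: compound at 12.5, 25, 50 and 100 µM in ethanol (4 mL) mixed with 1 mL of 0.5 mM DPPH in ethanol. Shaken 30 min at room temperature, absorbance read at 517 nm. % inhibition = (A control − A sample)/A control × 100. Run in triplicate; EC50 obtained by linear regression of mean values.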
# Acetylcholinesterase = Acetylcholinesterase (Electrophorus electricus, UniProt O42275); assay: Inhibition of Electrophorus electricus AChE using acetylthiocholine iodide as substrate pretreated for 10 mins followed by substrate addition measured at 12 secs interval for 5 mins by Ellman's method
# Chain of Acetylcholinesterase (O42275 whole entry): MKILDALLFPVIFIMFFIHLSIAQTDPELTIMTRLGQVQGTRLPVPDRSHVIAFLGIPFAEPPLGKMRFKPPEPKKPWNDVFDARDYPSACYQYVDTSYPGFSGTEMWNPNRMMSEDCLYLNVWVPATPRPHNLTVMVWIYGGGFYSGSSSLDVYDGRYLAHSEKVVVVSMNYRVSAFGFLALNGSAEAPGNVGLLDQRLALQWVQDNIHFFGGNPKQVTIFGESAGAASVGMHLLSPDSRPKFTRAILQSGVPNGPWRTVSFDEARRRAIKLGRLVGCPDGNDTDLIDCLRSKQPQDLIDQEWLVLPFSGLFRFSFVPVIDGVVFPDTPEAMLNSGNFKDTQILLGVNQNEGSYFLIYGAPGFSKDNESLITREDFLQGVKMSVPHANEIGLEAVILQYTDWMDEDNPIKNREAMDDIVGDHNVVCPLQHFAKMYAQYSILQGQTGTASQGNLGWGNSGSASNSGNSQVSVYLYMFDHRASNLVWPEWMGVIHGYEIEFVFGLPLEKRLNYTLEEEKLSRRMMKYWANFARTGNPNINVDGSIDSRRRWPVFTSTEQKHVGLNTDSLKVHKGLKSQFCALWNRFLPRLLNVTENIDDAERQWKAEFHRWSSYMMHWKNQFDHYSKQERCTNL
# Mus musculus [8] = assay: Antiinflammatory activity in formalin-induced nociception Swiss mouse model assessed as reduction in time spent licking formalin injected hind paw during neurogenic phase at 100 umol/kg, po pretreated for 1 hr followed by formalin challenge measured up to 5 mins; type: functional, organism-based
# Outline: (§2)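 Male Swiss mice (22-28 g), n=8 per group, given oral vehicle (saline + DMSO 2%) or 100 µmol/kg 1 h before formalin (5% in 0.9% saline, 20 µl) into the right hind paw sub-plantar region. Morphine 39 µmol/kg i.p. was given 30 min before. Paw-licking time recorded at 0–5 min (neurogenic phase) and 20–30 min (inflammatory phase).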
# Mus musculus [9] = assay: In vivo inhibition of 5-LOX activity in carrageenan-induced Swiss mouse serum at 100 umol/kg, po pretreated for 1 hr followed by carrageenan challenge after 3 hrs by ELISA relative to control; type: functional
# Outline: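 Male Swiss mice given oral drug (100 µmol/kg) or vehicle 1 h before intraplantar carrageenan (legend: 400 µg/paw). At 3 h, animals anaesthetised with chloral hydrate and cardiac blood taken. Serum separated (1500 rpm, 20 min) and frozen at -70 °C. COX-1, COX-2 and 5-LOX measured by specific sandwich ELISA at 450 nm. Expressed as % enzymatic activity, mean ± SEM, n=8.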
# [10] = Metal chelating activity assessed as absorption maximum for compound-Fe2+ complex formation at 75 uM after 30 mins by UV-Vis spectrophotometric method (reference value: 237.2 nanometer); type: functional; outline: as §1
# SH-SY5Y [11] = assay: Antioxidant activity in human SH-SY5Y cells assessed as reduction in H2O2-induced reactive oxygen species formation at 20 uM pretreated for 24 hrs followed by H2O2 addition measured after 30 mins DCFH-DA probe based fluorescence assay; type: functional, cell-based
# Outline: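 SH-SY5Y cells treated 24 h with compound (20 µM in figure), then exposed to 100 µM H2O2 for 30 min. Intracellular ROS read with DCFH-DA probe (10 µg/mL, 30 min preload) at ex 485/em 535 nm. Expressed as % of control cells; mean ± SD, three independent experiments.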
# SH-SY5Y [12] = assay: Copper chelating activity in human SH-SY5Y cells assessed as reduction in CuSO4/H2O2-induced reactive oxygen species formation at 10 to 20 uM after 30 mins by DCFH-DA probe based fluorescence assay; type: functional, cell-based
# Outline: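 SH-SY5Y cells seeded at 3 x 10^4 cells/well and preloaded with DCFH-DA (10 µg/mL, 30 min, room temperature). Then given compound (5, 10, 20 µM) with FeSO4/H2O2 or CuSO4/H2O2 for 30 min; metal 25 µM and H2O2 100 µM per figure legend. Fluorescence read at ex 485/em 535 nm, arbitrary units. Mean ± SD of three experiments.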
# Mus musculus [13] = assay: Antiinflammatory activity in formalin-induced nociception Swiss mouse model assessed as reduction in time spent licking formalin injected hind paw during inflammatory phase at 100 umol/kg, po pretreated for 1 hr followed by formalin challenge measured after 20 to 30 mins; type: functional, organism-based; outline: as §2
smiles,measurement,setting,value
COc1cc(/C=C/C(=O)OCC2CCN(Cc3ccccc3)CC2)ccc1O,Activity,Mus musculus [1],Active
same,IC50,Cholinesterase,25 µM
same,Activity,SH-SY5Y [2],Dose-dependent effect
same,IC50,"SH-SY5Y [2]; Homo sapiens, SH-SY5Y, 24 h, read-out: IC50",16.9 µM
same,Activity,SH-SY5Y [3],Active
same,Activity,Mus musculus [4],Non-Toxic
same,Activity,[5],inactive
same,fold change (FC),SH-SY5Y [6],1.4
same,EC50,[7],49.4 µM
same,IC50,Acetylcholinesterase,0.46 µM
same,Activity,Mus musculus [8],Active
same,inhibition in vivo at 100 µmol/kg,Mus musculus [9],30%
same,Activity,[10],249 nm
same,Activity,SH-SY5Y [11],Active
same,Activity,SH-SY5Y [12],Active
same,Activity,Mus musculus [13],Active
